In brackets after ≈: the same amount, converted by molar mass. Activity calls are given as the source filed them. The calls are words filed in the database; no cut-off is given here.
What was measured:
Pseudomonas aeruginosa [1] = assay: Antibacterial activity against Pseudomonas aeruginosa ATCC 27853 measured over 1 month by microdilution assay; format: functional, organism-based
In short: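 Serial passage of P. aeruginosa ATCC 27853 held continuously at half the MIC for up to 38 days. […] The new minimal inhibitory concentration is read by visual inspection, confirmed by agar dilution, and the drug level raised to match.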

J774 [2] = assay: (§1) Cytotoxicity against mouse J774 cells assessed as cell viability at 10 uM after 24 hrs by MTT assay relative to control; format: cell-based; conditions: j774, 24 h, 10 µM
In short: (§2)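 Murine J774 macrophages are exposed for 24 h to compound at 10 or 30 µM, then given 0.2 mg/mL MTT for 1 h. The reaction is stopped with DMSO and OD read at 570 nm; viability is metabolic activity as % of control. The number of independent experiments is given per value.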

J774 [3] = assay: (§3) Cytotoxicity against mouse J774 cells assessed as cell viability at 30 uM after 24 hrs by MTT assay relative to control; format: cell-based; conditions: j774, 24 h, 30 µM; in short: as §2
Escherichia coli [4] = assay: Antibacterial activity against Escherichia coli PAZ505H8101 harboring AAC6'-1B by microdilution assay; format: functional
In short: (§4)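 Broth microdilution MIC per CLSI recommendations, fresh culture in cation-adjusted Mueller-Hinton broth, starting inoculum 10^6 cells.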

Pseudomonas aeruginosa [5] = assay: Antibacterial activity against Pseudomonas aeruginosa PA406 harboring triABC deletion mutant by microdilution assay; format: functional; in short: as §4
Pseudomonas aeruginosa [6] = assay: Antibacterial activity against Pseudomonas aeruginosa ATCC 27853 by microdilution assay; format: functional
In short: (§5)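 Broth microdilution per CLSI recommendations, using a fresh culture in cation-adjusted Mueller-Hinton broth (CA-MHB) and a starting inoculum of 10^6 cells; the MIC is the value read.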

Staphylococcus aureus [7] = assay: Antibacterial activity against methicillin-resistant Staphylococcus aureus ATCC 33592 by microdilution assay; format: functional; in short: as §4
Acinetobacter lwoffii [8] = assay: Antibacterial activity against Acinetobacter lwoffii AI.88-483 harboring APH3'-6A by microdilution assay; format: functional; in short: as §4
[9] = as §1; format: cell-based; conditions: J774 cells, read-out: Activity; in short: as §2
Staphylococcus aureus [10] = assay: Antibacterial activity against Staphylococcus aureus SA-1 expressing NorA pump by microdilution assay
Acinetobacter lwoffii [11] = assay: Antibacterial activity against Acinetobacter lwoffii ATCC 17925 by microdilution assay; format: functional; in short: as §5
Staphylococcus aureus [12] = assay: Antibacterial activity against Staphylococcus aureus ATCC 25923 by microdilution assay; format: functional; in short: as §4
[13] = as §3; format: cell-based; conditions: J774 cells, read-out: Activity; in short: as §2
Escherichia coli [14] = assay: microbe, parasite or virus in culture; conditions: ATCC 25922
Pseudomonas aeruginosa [15] = assay: Antibacterial activity against Pseudomonas aeruginosa FO3 harboring AAC6'-2A by microdilution assay; format: functional; in short: as §4
Pseudomonas aeruginosa [16] = assay: Antibacterial activity against Pseudomonas aeruginosa PA22 harboring surexp MexXY by microdilution assay; format: functional; in short: as §4
Klebsiella pneumoniae = assay: Antibacterial activity against Klebsiella pneumoniae 700603 by microdilution assay; format: functional; in short: as §5
Pseudomonas aeruginosa [17] = assay: Antibacterial activity against Pseudomonas aeruginosa ATCC 27853 after 15 to 38 days by microdilution assay; format: functional
Escherichia coli [18] = assay: Antibacterial activity against Escherichia coli L8058.1 harboring ANT2'-1A by microdilution assay; format: functional; in short: as §4
Pseudomonas aeruginosa [19] = assay: microbe, parasite or virus in culture; conditions: ATCC 27853

Compound	Activity (Pseudomonas aeruginosa [1])	Activity (J774 [2])	Activity (J774 [3])	MIC (Escherichia coli [4])	MIC (Pseudomonas aeruginosa [5])	MIC (Pseudomonas aeruginosa [6])	MIC (Staphylococcus aureus [7])	MIC (Acinetobacter lwoffii [8])	viability at 24 h, 10 µM [9]	MIC (Staphylococcus aureus [10])	MIC (Acinetobacter lwoffii [11])	MIC (Staphylococcus aureus [12])	viability at 24 h, 30 µM [13]	MIC (Escherichia coli [14])	MIC (Pseudomonas aeruginosa [15])	MIC (Pseudomonas aeruginosa [16])	MIC (Klebsiella pneumoniae)	MIC (Pseudomonas aeruginosa [17])	MIC (Escherichia coli [18])	MIC (Pseudomonas aeruginosa [19])
NC[C@H]1O[C@H](O[C@H]2[C@H](O)[C@@H](O)[C@H](N)C[C@@H]2N)[C@H](N)[C@@H](OCCCc2ccc3ccccc3c2)[C@@H]1OCCCc1ccc2ccccc2c1	Active																			
GENTAMICIN		88.4%	82.9%																	
CCCCCCCCCO[C@@H]1[C@@H](N)[C@@H](O[C@H]2[C@H](O)[C@@H](OCCCCCCCCC)[C@H](N)C[C@@H]2N)O[C@H](CN)[C@H]1O				2 to 4 µg/mL (≈ 3.48 to 6.96 µM)	2 to 4 µg/mL (≈ 3.48 to 6.96 µM)	2 to 4 µg/mL (≈ 3.48 to 6.96 µM)	2 to 4 µg/mL (≈ 3.48 to 6.96 µM)	16 µg/mL (≈ 27.8 µM)	86.7%	1 µg/mL (≈ 1.74 µM)	2 µg/mL (≈ 3.48 µM)	1 µg/mL (≈ 1.74 µM)	67.4%	2 to 4 µg/mL (≈ 3.48 to 6.96 µM)	4 to 8 µg/mL (≈ 6.96 to 13.9 µM)	4 µg/mL (≈ 6.96 µM)	4 µg/mL (≈ 6.96 µM)	4 µg/mL (≈ 6.96 µM)	2 to 4 µg/mL (≈ 3.48 to 6.96 µM)	
NC[C@H]1O[C@H](O[C@H]2[C@H](O)[C@@H](OCCCc3ccc4ccccc4c3)[C@H](N)C[C@@H]2N)[C@H](N)[C@@H](OCCCc2ccc3ccccc3c2)[C@@H]1O	Active			4 to 8 µg/mL (≈ 6.07 to 12.1 µM)	2 to 4 µg/mL (≈ 3.04 to 6.07 µM)	8 to 16 µg/mL (≈ 12.1 to 24.3 µM)	2 µg/mL (≈ 3.04 µM)	32 to 64 µg/mL (≈ 48.6 to 97.1 µM)	91.1%	2 µg/mL (≈ 3.04 µM)	4 µg/mL (≈ 6.07 µM)	2 µg/mL (≈ 3.04 µM)	89.5%	8 µg/mL (≈ 12.1 µM)	16 µg/mL (≈ 24.3 µM)	16 µg/mL (≈ 24.3 µM)	32 µg/mL (≈ 48.6 µM)		16 µg/mL (≈ 24.3 µM)	
O=C(O)c1cn(C2CC2)c2cc(N3CCNCC3)c(F)cc2c1=O [CIPROFLOXACIN]	Active																			16 µg/mL (≈ 48.3 µM)

Reference: ChEMBL document CHEMBL4265973, “Broad-spectrum antibacterial amphiphilic aminoglycosides: A new focus on the structure of the lipophilic groups extends the series of active dialkyl neamines” (Eur J Med Chem, 2018)
